RORa activator – activators of human nuclear receptor RORA; 65,000 tested, 1.5% active; CHO-K1 Gal4-RORA LBD luciferase reporter, luminescence; percent increase over mock-subtracted basal signal; activation, % at 10 µM; AID 560;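 active means activation above the mean of all tested compounds plus 3 SD, cut at about 49% in these data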;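 further: 0% = DMSO-treated RORA cells and 100% = added signal equal to DMSO minus mock-transfected cells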
Target sequence (P35398 whole entry, looked up, the tested form may be a part): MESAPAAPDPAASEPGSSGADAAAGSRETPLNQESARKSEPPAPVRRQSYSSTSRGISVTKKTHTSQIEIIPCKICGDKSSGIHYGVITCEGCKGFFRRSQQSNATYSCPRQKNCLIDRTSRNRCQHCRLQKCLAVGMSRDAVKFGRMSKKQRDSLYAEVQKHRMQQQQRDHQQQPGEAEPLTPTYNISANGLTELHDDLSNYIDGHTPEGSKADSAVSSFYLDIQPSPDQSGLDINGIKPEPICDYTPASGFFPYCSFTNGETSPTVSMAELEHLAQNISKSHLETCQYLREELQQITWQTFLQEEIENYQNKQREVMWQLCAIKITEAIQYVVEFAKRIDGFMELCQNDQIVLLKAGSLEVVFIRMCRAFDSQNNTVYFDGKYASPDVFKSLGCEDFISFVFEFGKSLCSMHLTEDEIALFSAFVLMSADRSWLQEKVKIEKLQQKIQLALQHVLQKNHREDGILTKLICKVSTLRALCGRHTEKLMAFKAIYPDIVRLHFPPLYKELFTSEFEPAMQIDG
HEK293 NFkB inh – inhibitors of the PMA/ionomycin-induced NF-kB reporter in HEK293 cells; HEK-293 NF-kB luciferase reporter, luminescence; inhibition, % at 3 µM; 62,000 tested, 0.21% active; AID 465;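 active means inhibition above the mean of all tested compounds plus 3 SD, cut at about 40% in these data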;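 further: 0% = stimulated DMSO wells and 100% = 10 µM reference inhibitor 5653914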
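Timing: 1 h pretreatment, 16 h stimulation, 37 °C; system: HEK-293 cells with stable firefly luciferase reporter driven by four HIV NF-kB elements; doses: 3 µM once, 0.30% DMSO; measured by: luciferase luminescence; control set: DMSO and 10 µM reference inhibitor; repeats: single test; reagent: PMA plus ionomycin mix as NF-kB-activating stimulus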
SF-1 act – activators of human nuclear receptor SF-1; Q13285; CHO-K1 Gal4-SF-1 LBD luciferase reporter; % increase over DMSO SF-1-specific signal; activation, % at 10 µM; 65,000 tested, 1.9% active; AID 522;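 active means activation above the mean activation of all tested compounds plus 3 SD, cut at about 50% in these data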
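Test system: CHO-K1 cells co-transfected with Gal4 DBD–human SF-1 LBD, 5xGal4 luciferase reporter. Quantity: 4,000 cells per well. Compound: 10 µM only. Incubation: compound added 1 h post-seeding, 20 h exposure at 37 °C, 5% CO2. Detection: SteadyLite luciferase luminescence. Replication: one test per compound.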
Jurkat tox 60K – cytotoxic compounds reducing Jurkat cell viability | Jurkat E6.1 viability, ATP luminescence, 48 h | inhibition, % at 4 µM | 56,000 tested, 1.2% active | AID 463;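 active means inhibition above the mean inhibition of all tested compounds plus 3 SD, cut at about 28% in these data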
Starred values were filed as active, the others as inactive. The list is not random: actives were taken first. Their share in the collection is about 3.9%.

`CCOC(=O)c1nn(-c2ccc3c(c2)CCN3C(C)=O)cc1O` gave RORa activator 58.3*, HEK293 NFkB inh -25.2 and SF-1 act 64.8*.
For O=C(NCc1cccnc1)c1noc2c1CCCCC2 the results were RORa activator 10.3, HEK293 NFkB inh 27.4, SF-1 act 24.1 and Jurkat tox 60K -1.4.
N#CC(C(=O)NC1CCCCC1)c1nc2ccccc2nc1N1CCCCC1 (stereo unspecified) was read as RORa activator -9.5, HEK293 NFkB inh 11.1, SF-1 act -2.8 and Jurkat tox 60K 0.7.
`C=CCn1c(SCc2c(C)noc2C)nc2cc(C(=O)O)ccc2c1=O` gave RORa activator 28.4, HEK293 NFkB inh 30.1, SF-1 act 17.3 and Jurkat tox 60K 69.2*.
Cc1ccc(N2CCN(C(=O)C3CCN(S(=O)(=O)c4cccc5nsnc45)CC3)CC2C)cc1 (stereo unspecified) was read as RORa activator 17.9, HEK293 NFkB inh 13.5, SF-1 act -10.8 and Jurkat tox 60K 5.1.
O=C(Nc1nc(-c2ccc(Cl)s2)cs1)c1cccs1 was read as RORa activator 18.4, HEK293 NFkB inh -10.1, SF-1 act 30.1 and Jurkat tox 60K -2.7.
Cc1nn(-c2ccc(F)cc2)c2c1cc(C#N)c1nc3ccccc3n12 was read as RORa activator -3.7, HEK293 NFkB inh 5.9 and SF-1 act -3.4.
`COc1ccc2c(c1OC)C(=O)N1c3ccccc3SC21` (stereo unspecified) gave RORa activator 10.1 and SF-1 act 72.0*.
CCOC(=O)c1c(C)n(OCc2ccccc2)c2ccc3c(no[n+]3[O-])c12 was read as RORa activator -14.2, HEK293 NFkB inh 15.1, SF-1 act 3.7 and Jurkat tox 60K 1.6.
COc1ccc(C(=O)CSc2nnc(Cn3cnc4ccccc43)o2)cc1 was read as RORa activator -14.4, HEK293 NFkB inh 12.6, SF-1 act -33.4 and Jurkat tox 60K 92.4*.
`Nc1nc(-c2ccc3c(c2)OCCO3)cs1` gave RORa activator 50.3*, HEK293 NFkB inh -17.3, SF-1 act 64.1* and Jurkat tox 60K 3.2.
Screening O=C(CCNc1ccccc1)c1ccc2c(c1)OCO2 returned RORa activator 42.6, HEK293 NFkB inh -41.2, SF-1 act 61.8* and Jurkat tox 60K -2.0.
For CC(C)C(=O)Nc1ccc(NC(=O)c2cc3ccccc3o2)cc1 the results were RORa activator 59.4*, HEK293 NFkB inh -2.6, SF-1 act 24.5 and Jurkat tox 60K -8.8.
Cc1nc(CSc2nc3[nH]ncc3c(=O)n2-c2ccccc2)cs1 was read as RORa activator 15.1, HEK293 NFkB inh 16.1, SF-1 act 19.8 and Jurkat tox 60K 6.2.
For O=C(NCCSc1c[nH]c2ccccc12)c1ccc(Br)o1 the results were RORa activator -8.9, HEK293 NFkB inh 13.0, SF-1 act 0.9 and Jurkat tox 60K 37.8*.
Screening CN(C)C=Nc1ncc2c([nH]c3ccccc32)c1C#N returned RORa activator 9.5, HEK293 NFkB inh -15.0, SF-1 act 16.1 and Jurkat tox 60K -4.1.
Cc1c(C(=O)NCC(C)C)sc2nc(-c3ccc(F)cc3)cn12 was read as RORa activator 70.9*, HEK293 NFkB inh -16.5, SF-1 act 37.0 and Jurkat tox 60K 1.0.
CCn1ccc(C(=O)Nc2ccc(Cl)cn2)n1 was read as RORa activator 58.8*, HEK293 NFkB inh -15.0, SF-1 act 77.8* and Jurkat tox 60K -20.3.
`Clc1ccccc1-c1nnc2sc(-c3ccncc3)nn12` gave RORa activator -18.0, HEK293 NFkB inh -0.3, SF-1 act 4.2 and Jurkat tox 60K -3.6.
Screening Cc1cccc(NC(=O)c2cnc3scc(C)n3c2=O)c1 returned RORa activator 49.8*, HEK293 NFkB inh -14.9, SF-1 act 48.9 and Jurkat tox 60K -3.8.
For CCCc1cc(C(=O)NCc2ccc(OC)cc2)no1 the results were RORa activator 49.4*, HEK293 NFkB inh 7.1, SF-1 act 29.1 and Jurkat tox 60K -3.6.
`O=C(NCc1ccccc1)c1noc2c1CCCC2` gave RORa activator 37.4, HEK293 NFkB inh 2.3, SF-1 act 11.9 and Jurkat tox 60K 56.1*.
Cc1[nH]c2c(C)cccc2c(=O)c1Br was read as RORa activator -9.4, HEK293 NFkB inh 4.5, SF-1 act 7.0 and Jurkat tox 60K 6.8.
For CCC(C)NC(=O)C1CCN(c2nc(C)cc(C)n2)CC1 (stereo unspecified) the results were RORa activator -17.1, HEK293 NFkB inh 15.9, SF-1 act 9.9 and Jurkat tox 60K -5.7.

From PubChem
